From ChEMBL document CHEMBL1156045, “Discovery of novel types of inhibitors of S-adenosylmethionine synthesis by virtual screening” (J Med Chem, 2009)
Active and inactive are the calls of the source. No cut-off for these calls is given here.

How the values were obtained:
Escherichia coli [1] = experiment: Inhibition of Escherichia coli MAT assessed as incorporation of L-[methyl-14C]methionine into S-adenosyl-methionine at 1 mM after 5 to 10 mins by scintillation counting
Summary of the method: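 Screen: E. coli MAT (0.25 μM) preincubated 20 min at room temperature with 1 mM compound (15% DMSO final) in Tris·Cl pH 8.0/KCl/MgCl2. 1.5 volumes of reagents added (final 0.1 mM ATP, 0.1 mM [14C]methionine, 10 mM MgCl2). Run 5 min at 25° C, stopped with 25 mM EDTA; AdoMet on P-81 filters counted.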

NCI60 = experiment: Growth inhibition of human NCI60 cells up to 100 uM; assay type: functional, cell-based
Summary of the method: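 Tested by NCI Developmental Therapeutics Program against the 60 tumour cell line panel in its standard protocol, concentrations up to 100 μM.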

Escherichia coli [2] = experiment: Inhibition of Escherichia coli MAT assessed as incorporation of L-[methyl-14C]methionine into S-adenosyl-methionine at 200 uM after 5 to 10 mins by scintillation counting in presence of methionine treated before addition of ATP
Summary of the method: (§1)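 Onset of inhibition: 0.3 μM MAT subunits (0.3 μM inhibitor) or 10 μM enzyme (200 μM inhibitor) incubated in 50 mM Tris·Cl, 50 mM KCl, 10 mM MgCl2 with 10 mM ATP or 1 mM L-methionine where present. Aliquots diluted into assay reagents at set times; [methyl-14C]AdoMet on P-81 filters counted.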

Escherichia coli [3] = experiment: Inhibition of Escherichia coli MAT assessed as lack of recovery of detectable enzyme activity at 0.3 uM up to 20 mins measured after 24 hrs of dialysis
[4] = Inhibition of Escherichia coli MAT assessed as incorporation of L-[methyl-14C]methionine into S-adenosyl-methionine after 5 to 10 mins by scintillation counting
Summary of the method: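 Recombinant E. coli MAT (0.3 μM subunits) preincubated 20 min with inhibitor before substrates were added. Assay buffer was 50 mM Tris·Cl pH 8.0, 50 mM KCl, 10 mM MgCl2, 10 mM ATP and 0.5 mM L-[methyl-14C]methionine at 25 °C. Reactions were EDTA-quenched and AdoMet was captured on P-81 filters. Ki came from a nonlinear fit of fractional activity to the tight-binding equation.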

Escherichia coli [5] = experiment: Inhibition of Escherichia coli MAT assessed as incorporation of L-[methyl-14C]methionine into S-adenosyl-methionine at 200 uM after 5 to 10 mins by scintillation counting in presence of ATP treated before addition of methionine; summary of the method: as §1
Escherichia coli [6] = experiment: Antibacterial activity against Escherichia coli RP523 at 1 mM after overnight incubation by filter disk method; assay type: functional, organism-based
Summary of the method: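 E. coli RP523 (hyperpermeable strain): ~30 μl overnight culture spread on LB agar; 5 mm filter disks soaked with 30 μl of 1 mM compound in DMSO, or DMSO control, placed on lawn. Zone of growth inhibition measured after overnight incubation at 37° C.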

[7] = test system: Methanocaldococcus jannaschii; experiment: Inhibition of Methanococcus jannaschii MAT at 1 mM treated for 20 mins before addition of substrate
Summary of the method: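 M. jannaschii MAT (0.3 μM) preincubated 20 min with 0.1–1.0 mM compound, then assayed as for E. coli enzyme (0.1 mM ATP, 0.1 mM [14C]methionine) at 37° C. [14C]AdoMet on P-81 filters counted.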

Escherichia coli [8] = experiment: Inhibition of Escherichia coli MAT assessed as time required to achieve half maximal enzyme inhibition at 200 uM after 5 to 10 mins by scintillation counting; summary of the method: as §1
Saccharomyces cerevisiae = experiment: Antifungal activity against Saccharomyces cerevisiae RDY84 at 1 mM after overnight incubation by filter disk method; assay type: functional, organism-based
Summary of the method: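 S. cerevisiae RDY84 (pdr1Δ pdr3Δ) lawn on YDP agar; 5 mm filter disk soaked with 1 mM compound in DMSO, or DMSO control, placed on freshly spread cells. Zone of growth inhibition measured after overnight incubation at 30° C.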

| SMILES | Activity (Escherichia coli [1]) | growth inhibition (GI) (NCI60) | Activity (Escherichia coli [2]) | Activity (Escherichia coli [3]) | Ki [4] [nM] | Activity (Escherichia coli [5]) | Activity (Escherichia coli [6]) | inhibition [7] | Activity (Escherichia coli [8]) [min] | Activity (Saccharomyces cerevisiae) |
| --- | --- | --- | --- | --- | --- | --- | --- | --- | --- | --- |
| Cc1ccc(NC(=O)Nc2cccc(C(F)(F)F)c2)cc1NC(=O)Nc1cccc(C(F)(F)F)c1 | inactive |  |  |  |  |  |  |  |  |  |
| NS(=O)(=O)c1ccc(NC(=O)Nc2ccc(Cl)cc2[N+](=O)[O-])cc1 | Active | inactive | Active | Active | 6.9 | inactive | inactive | inactive | 20 | inactive |
